The list is not random: actives were taken first. Their share in the collection is about 3.8%.
RAM inhibit = inhibitors of the yeast RAM network | inhibition, % at 50 µM | AID 868 | S. cerevisiae dse1pr::URA3 reporter, 5-FOA growth OD615, 2 d; analog-sensitive cbk1-as2 kinase mutant strain | 1.8% of 190,000 active;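 active = inhibition above a set limit, 3 SD over mean compound inhibition, cut at about 8.4% in these data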;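 note: 0% = DMSO-only wells with no growth and 100% = 10 µM 1-NA-PP1 full growth; inhibition rescues growth on 5-FOA so higher OD means more RAM inhibition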
NPY-Y1 PAM-ag = potentiates or activates human NPY-Y1 receptor. P25929. NPY-Y1 expressing cells, potentiator/agonist activation. activation, % at 3.6 µM. 0.37% of 220,000 active. AID 1304; in the data active = activation above about 33%, passing the limit was not always enough;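 note: cells stimulated with NPY at EC10 then isoproterenol at EC100; 0% = low agonist plus stimulus and 100% = saturating agonist plus stimulus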
Target sequence (P25929 whole entry, looked up): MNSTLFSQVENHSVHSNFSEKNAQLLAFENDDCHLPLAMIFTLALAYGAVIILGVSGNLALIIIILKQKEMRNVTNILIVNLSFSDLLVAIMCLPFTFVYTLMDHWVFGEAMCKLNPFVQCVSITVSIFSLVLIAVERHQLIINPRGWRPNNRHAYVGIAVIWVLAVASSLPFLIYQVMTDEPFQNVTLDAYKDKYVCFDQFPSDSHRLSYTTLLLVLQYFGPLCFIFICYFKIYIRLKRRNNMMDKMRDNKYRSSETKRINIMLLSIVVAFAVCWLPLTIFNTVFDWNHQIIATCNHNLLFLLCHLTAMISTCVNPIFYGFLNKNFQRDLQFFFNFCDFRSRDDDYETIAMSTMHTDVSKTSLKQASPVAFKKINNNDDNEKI
NPY Y1 blocker = blocks the human neuropeptide Y Y1 receptor; HEK293-CNG Y1 cells, membrane potential fluorescence; NPY at EC95, then isoproterenol; inhibition, % at 3.6 µM; 1% of 200,000 active;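 active = inhibition above the campaign mean inhibition of all tested compounds plus 3 SD, cut at about 20% in these data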;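 note: 0% = DMSO wells given NPY plus isoproterenol and 100% = isoproterenol alone without NPY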
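Material: HEK293 Y1/CNG channel cell line | Also added: NPY (25 nM), isoproterenol (1 µM), Ro 20-1724 (25 µM) | Compound: One concentration, 3.6 µM, in 0.4% DMSO | Schedule: 3 h dye uptake, 1 h room-temperature compound, 45 min post-isoproterenol | Signal: Membrane-potential fluorescent dye readout | Read-out: % inhibition of NPY effect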
NPY-Y2 antag = blocks the human neuropeptide Y Y2 receptor; P49146; inhibition, % at 2.7 µM; 0.99% of 140,000 active; NPY-Y2 expressing cells, antagonist mode; AID 793;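 note: 0% = vehicle with agonist challenge and 100% = reference antagonist with challenge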
INS promoter inh = TRM-6 insulin promoter activity inhibition | inhibition, % at 2 µM | 0.9% of 130,000 active | AID 1273 | TRM-6 cells, insulin promoter-eGFP reporter, imaging; reporter expression induced with tamoxifen;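 active = inhibition above the mean plus 3 SD, with well images judged a real hit on visual review, cut at about 60% in these data, passing the limit was not always enough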
NPY2 pot ag = potentiates or activates human NPY-Y2 receptor; P49146; cells expressing NPY-Y2, potentiator/agonist read-out; activation, % at 3.6 µM; 0.45% of 220,000 active; AID 1359; in the data active = activation above about 27%;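 note: cells stimulated with NPY near EC25 plus isoproterenol at EC100; 0% = vehicle plus submaximal agonist and 100% = vehicle plus saturating agonist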
NPY-Y1 ant conf = confirmation of human neuropeptide Y receptor Y1 antagonists; shares compounds with NPY Y1 blocker; HEK293-CNG NPY-Y1, membrane potential fluorescence, cAMP; NPY challenge against isoproterenol-raised cAMP; inhibition, % at 3.6 µM; 21% of 1,200 active; AID 1254; in the data active = inhibition above about 20%;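 note: 0% = vehicle with agonist plus stimulus and 100% = stimulus alone without agonist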
NPY-Y2 antag ct = counter-screen for NPY-Y1 antagonists: human NPY-Y2 antagonism; 28% of 1,200 active; HEK293 NPY-Y2 CNG membrane potential fluorescence; cells given NPY, then isoproterenol; inhibition, % at 3.6 µM; shares compounds with NPY Y1 blocker; AID 1255;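 note: 0% = DMSO with agonist challenge and 100% = reference antagonist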
* = called active by the depositor; nt = no result shown. Cut-off read from the data, not from the text of the source, unless noted: active = inhibition above about 17%; inactive = the rest.

SMILES | RAM inhibit | NPY-Y1 PAM-ag | NPY Y1 blocker | NPY-Y2 antag | INS promoter inh | NPY2 pot ag | NPY-Y1 ant conf | NPY-Y2 antag ct
COc1cc2c(=O)n(Cc3ccco3)c(=O)n(CC(=O)c3cccc(Br)c3)c2cc1OC | 4 | 0 | -1 | 0 | -32 | -6 | nt | nt
CN=C(c1ccc([N+](=O)[O-])cc1)N1CCCCC1 | 0 | 3 | 1 | nt | nt | 10 | nt | nt
C=CC[C@@H]1C=C[C@H](O/N=C/[C@@H](NS(=O)(=O)c2ccc(C)cc2)[C@H](C)/C=C/CC(=O)OC)[C@@H](CO)O1 | 0 | -5 | -2 | 1 | -57 | 0 | nt | nt
CC(C)NC(=O)c1onc(CSc2cccc3ccccc23)c1C(=O)O | 8 | -13 | 22* | 10 | 0 | -44 | 18 | 11
COc1cc(/C=N/N=C(/N)c2nonc2N)cc(Br)c1OCc1cccc(C)c1 | 6 | -19 | 21* | 11 | 0 | -17 | 15 | 14
Cc1ccc(NC(=O)CC2S/C(=N/N=C/c3c[nH]c4ccccc34)NC2=O)cc1 (stereo not given) | 8 | -1 | 5 | -7 | 53 | 12 | nt | nt
COc1cc(NC2c3ccccc3C(=O)N2Cc2ccc3c(c2)OCO3)cc(OC)c1OC (stereo not given) | 1 | -7 | 23* | 15 | nt | -21 | 16 | 7
CCOC(=O)c1c(CNCCN(CC)CC)n(C)c2cc(Br)c(OC)cc12 | 1 | -17 | 27* | 13 | -4 | -27 | 11 | 15
O=C1/C(=C\c2ccc(Br)o2)Cc2ccccc21 | 4 | -22 | 25* | 13 | 0 | 14 | 16 | 7
S=c1[nH]nc(-c2cc(-c3ccccc3)n[nH]2)n1/N=C/c1cccc(Cl)c1 | nt | -32 | nt | nt | nt | -39 | nt | nt
COC(=O)NNC(=O)C1CCC(C(=O)NNC(=O)OC)CC1 (stereo not given) | 0 | 18 | 5 | 1 | 47 | 10 | nt | nt
COc1cc2cc(C)nc(Cc3cccc4ccccc34)c2cc1OC | 0 | -35 | 27* | 16 | nt | -39 | 9 | 13
Cc1ccc(-n2nnnc2SCC(=O)NC2CCCc3ccccc32)cc1 (stereo not given) | 5 | -27 | 5 | 11 | 17 | -4 | nt | nt
CCN(CC)CCOC(=O)c1ccc(Cl)cc1 | 1 | -7 | 5 | 3 | -25 | 15 | nt | nt
CCCCc1n[nH]c(=S)n1Cc1ccc(C)cc1 | 2 | 3 | -4 | nt | nt | 3 | nt | nt
CCOC(=O)c1c(-c2ccccc2)csc1NC(=O)CSc1nc(C)cc(C)n1 | 2 | -36 | 20* | 9 | 31 | -23 | 9 | 15
COc1ccc(S(=O)(=O)N(CCC(=O)O)Cc2ccccc2)cc1 | 1 | 1 | -3 | nt | -36 | -3 | nt | nt
CCOc1ccc2c(c1)C(C)=CC(C)(C)N2S(=O)(=O)c1ccc(C)cc1 | 7 | -28 | 57* | nt | -119 | -24 | 39* | 25*
Oc1ccc(-c2[nH]ncc2-c2cnn(-c3ccccc3)c2)c(O)c1 | 0 | 13 | 25* | nt | nt | 11 | 12 | -1
COc1ccc(CC2(CO)CCN(C/C=C/c3ccccc3OC)CC2)cc1 | 1 | -30 | 27* | nt | 7 | -15 | 17 | 23*
O=C(OCc1nnc(-c2ccccc2)o1)c1ccccc1 | 0 | 12 | -1 | nt | nt | -13 | nt | nt
COc1ccc(-c2cc(-c3n[nH]c(=S)n3-c3cccc4ccccc34)[nH]n2)cc1 | 1 | -23 | 55* | nt | nt | -28 | 85* | 101*
CNCc1cc(Cl)cc(OC)c1OC(C)C | 1 | -5 | 24* | nt | nt | -8 | 24* | 10
Cc1c(C(c2ccccc2O)c2c(C)n(C)n(-c3ccccc3)c2=O)c(=O)n(-c2ccccc2)n1C | 0 | 5 | 2 | nt | 18 | -1 | nt | nt
COc1ccc(Br)c2oc(SC)cc(=O)c12 | 0 | -11 | 2 | 1 | 38 | -12 | nt | nt
Nc1cc(-c2cccc(Br)c2)nn1Cc1ccccc1 | 1 | -8 | 3 | 1 | 20 | 3 | nt | nt
O=C(NCc1ccco1)c1ccc(Cl)c(S(=O)(=O)N2CCc3ccccc32)c1 | 4 | 6 | 1 | 2 | nt | 8 | nt | nt

Source: PubChem BioAssay
